Assay results taken from ChEMBL document CHEMBL4480403, “DDX3X Helicase Inhibitors as a New Strategy To Fight the West Nile Virus Infection” (J Med Chem, 2019).
The source made the active and inactive calls. No cut-off for these calls is given here.

Columns and labels:
[1] = target: T1, ATP-dependent RNA helicase DDX3X (Homo sapiens, UniProt O00571); experiment: Inhibition of full length His-tagged human DDX3X expressed in Escherichia coli assessed as reduction in DDX3X helicase activity using FAM-labeled double stranded RNA as substrate after 40 mins by FRET assay relative to control
T1 sequence (O00571 2-662 limits assumed): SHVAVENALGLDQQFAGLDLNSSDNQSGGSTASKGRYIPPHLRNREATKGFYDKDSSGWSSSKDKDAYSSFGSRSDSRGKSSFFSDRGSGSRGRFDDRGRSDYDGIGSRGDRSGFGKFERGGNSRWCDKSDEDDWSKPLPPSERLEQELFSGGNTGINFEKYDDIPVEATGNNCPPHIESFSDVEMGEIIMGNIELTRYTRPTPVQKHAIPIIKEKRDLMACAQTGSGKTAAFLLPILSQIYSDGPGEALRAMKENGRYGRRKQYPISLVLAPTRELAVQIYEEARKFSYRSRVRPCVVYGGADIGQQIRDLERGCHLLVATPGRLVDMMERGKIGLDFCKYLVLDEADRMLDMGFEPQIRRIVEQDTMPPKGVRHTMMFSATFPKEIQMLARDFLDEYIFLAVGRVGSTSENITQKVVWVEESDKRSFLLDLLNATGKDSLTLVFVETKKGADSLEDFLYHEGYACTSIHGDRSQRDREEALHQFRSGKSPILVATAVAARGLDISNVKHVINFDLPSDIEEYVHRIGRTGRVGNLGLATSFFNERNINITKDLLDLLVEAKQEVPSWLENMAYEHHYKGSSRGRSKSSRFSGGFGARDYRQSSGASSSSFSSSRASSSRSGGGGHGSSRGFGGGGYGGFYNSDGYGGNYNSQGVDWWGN
In short: (§1)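 Recombinant His-tagged full-length DDX3X expressed in E. coli, Ni-NTA purified. Unwinding of FAM-labelled dsRNA, with capture strand at 100 nM, in Tris-HCl pH 8, 70 mM KCl, 2 mM MgCl2, 2 mM DTT, 2 mM ATP. Started with DDX3X, 37°C, 40 min, fluorescence read every 30 s. Initial slope gives unwinding rate; IC50 by nonlinear regression of triplicates.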

[2] = Apparent permeability of the compound by PAMPA; type: ADME
In short: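 PAMPA: 0.5 mM donor solution in pH 7.4 phosphate buffer, diluted from 1 mM DMSO stock. Filter coated with 1% phosphatidylcholine in dodecane; acceptor 50% DMSO in buffer. Incubated 5 h at room temperature with shaking. Donor and acceptor quantified by LC-UV at 280 nm and Papp calculated. Three plates on different days.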

[3] = (§2) Cytotoxicity against human HuH7 cells after 3 days by MTT assay; type: cell-based, Huh-7; conditions: human, HuH7 cells
In short: (§3)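 Huh7 cells (2.5 × 10^4 per well) adhered overnight. Confluent monolayers washed, then treated with compound (final 100–0.01 μM) or DMSO control for 3 days at 37°C. Viability by MTT, absorbance 570 nm, expressed relative to DMSO-treated cells.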

[4] = target: T1, ATP-dependent RNA helicase DDX3X; experiment: Competitive inhibition of full length His-tagged human DDX3X expressed in Escherichia coli assessed as reduction in DDX3X helicase activity using 0.1 uM FAM-labeled double stranded RNA as substrate after 40 mins by FRET assay relative to control; in short: as §1
West Nile virus [5] = experiment: Antiviral activity against West Nile virus infected in human HuH7 cells incubated for 4 days by crystal violet staining based plaque reduction assay; type: functional, organism-based; conditions: Huh-7, 96 h
In short: (§4)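 Huh7 cells (2.5 × 10^5 per well, overnight) infected with lineage 2 WNV at MOI 0.1 for 1 h at 37°C, washed, then compound added in 10-fold dilutions (final 100–0.01 μM) with DMSO as virus control. Agarose overlay, 4 days at 37°C, methanol fixation, crystal violet staining. PFU relative to DMSO; IC50 by exponential fit at 50% PFU. Duplicates, repeated at least twice.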

[6] = target: T1, ATP-dependent RNA helicase DDX3X; experiment: Competitive inhibition of full length His-tagged human DDX3X expressed in Escherichia coli assessed as reduction in DDX3X helicase activity using 0.024 uM FAM-labeled double stranded RNA as substrate after 40 mins by FRET assay relative to control; in short: as §1
[7] = target: T1, ATP-dependent RNA helicase DDX3X; experiment: Competitive inhibition of human full length His-tagged DDX3X helicase activity expressed in Escherichia coli using FAM-labeled double stranded RNA as substrate at 0.1 uM after 40 mins by fluorescence assay; in short: as §1
[8] = Metabolic stability in human liver microsomes at 50 uM after 60 mins in presence of NADPH-generating system by LC-UV-MS analysis; type: ADME, Microsome; conditions: read-out: Stability
In short: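 Compound at 50 μM final (DMSO ≤2%) incubated with human liver microsomes (0.2 mg/mL) and NADPH-generating system in 125 mM phosphate buffer pH 7.4, 37 °C, 60 min. Remaining compound measured by LC-ESI-MS in positive ion mode, with UV at 280 nm.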

West Nile virus [9] = experiment: Antiviral activity against West Nile virus; type: functional, organism-based; in short: as §4
West Nile virus [10] = experiment: Antiviral activity against West Nile virus infected in human HuH7 cells assessed as reduction in capsid protein levels at 1 uM added at 3 hrs post infection by SDS-PAGE analysis; type: functional, organism-based
In short: (§5)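 Huh7 cells were infected with WNV at MOI 0.1, with compound at 1 µM added 1 h or 3 h after infection; a no-compound infected control was run alongside. Cell lysates were run on 10% SDS-PAGE and immunoblotted with anti-capsid polyclonal antibody, then peroxidase-conjugated anti-rabbit IgG.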

A549 = experiment: Cytotoxicity against human A549 cells after 3 days by MTT assay; type: cell-based; conditions: A549, 72 h
In short: (§6)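 Confluent monolayers were washed with PBS and treated in DMEM with DMSO alone (control) or compound at final 100, 10, 1, 0.1, 0.01 μM. Cells were incubated 3 days at 37°C, then given MTT with absorbance read at 570 nm. Cytotoxicity was taken as the OD ratio of treated to DMSO wells, and CC50 was the concentration killing 50% of uninfected cells.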

West Nile virus [11] = experiment: Antiviral activity against West Nile virus infected in human HuH7 cells assessed as reduction in complementary RNA at 1 uM added at 1 hr post viral infection by PCR analysis; type: functional, organism-based
In short: (§7)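 Huh7 cells infected with WNV at MOI 0.1; compound at 1 µM added 1 h or 3 h after infection. Total RNA (200 ng) reverse-transcribed with strand-specific primers for genomic or complementary WNV RNA, then quantified by real-time PCR against plasmid standards. Detection limit 10 copies. Means with standard deviation.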

West Nile virus [12] = experiment: Antiviral activity against West Nile virus infected in African green monkey Vero cells incubated for 4 days by crystal violet staining based plaque reduction assay; type: functional, organism-based; conditions: 96 h
In short: (§8)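 Cell monolayers at 80–90% confluence were infected with WNV lineage 2 strain at MOI 0.1 for 1 h at 37°C with 5% CO2, then washed. DMSO vehicle or compound (final 100, 10, 1, 0.1, 0.01 μM) was added in duplicate under a 0.5% agarose overlay. Ribavirin served as reference. After methanol fixation and 0.1% crystal violet staining, PFU were expressed relative to DMSO control. IC50 was interpolated at 50% PFU; experiments were repeated at least twice.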

West Nile virus [13] = experiment: Antiviral activity against West Nile virus infected in human HuH7 cells assessed as reduction in genomic RNA at 1 uM added at 1 hr post viral infection by PCR analysis; type: functional, organism-based; in short: as §7
Vero = experiment: Cytotoxicity against African green monkey Vero cells after 3 days by MTT assay; type: cell-based; conditions: Chlorocebus sabaeus, 72 h; in short: as §6
West Nile virus [14] = experiment: Antiviral activity against West Nile virus infected in human HuH7 cells at 1 to 10 uM added after 3 hrs post infection by crystal violet staining based plaque reduction assay; type: functional, organism-based
In short: (§9)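 Huh7 cells infected with WNV at MOI 0.1; compound at 1 µM and 10 µM added at various times relative to infection. Read-out by viral plaque reduction assay. Means with standard deviation.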

Huh-7 = experiment: as §2; type: cell-based; conditions: Homo sapiens, Huh-7, 72 h; in short: as §3
West Nile virus [15] = experiment: Antiviral activity against West Nile virus infected in human A549 cells incubated for 4 days by crystal violet staining based plaque reduction assay; type: functional, organism-based; conditions: A549, 96 h; in short: as §8
[16] = target: T2, ATP-dependent RNA helicase DDX1 (Homo sapiens, UniProt Q92499); experiment: Inhibition of human DDX1 helicase activity
T2 sequence (Q92499 whole entry): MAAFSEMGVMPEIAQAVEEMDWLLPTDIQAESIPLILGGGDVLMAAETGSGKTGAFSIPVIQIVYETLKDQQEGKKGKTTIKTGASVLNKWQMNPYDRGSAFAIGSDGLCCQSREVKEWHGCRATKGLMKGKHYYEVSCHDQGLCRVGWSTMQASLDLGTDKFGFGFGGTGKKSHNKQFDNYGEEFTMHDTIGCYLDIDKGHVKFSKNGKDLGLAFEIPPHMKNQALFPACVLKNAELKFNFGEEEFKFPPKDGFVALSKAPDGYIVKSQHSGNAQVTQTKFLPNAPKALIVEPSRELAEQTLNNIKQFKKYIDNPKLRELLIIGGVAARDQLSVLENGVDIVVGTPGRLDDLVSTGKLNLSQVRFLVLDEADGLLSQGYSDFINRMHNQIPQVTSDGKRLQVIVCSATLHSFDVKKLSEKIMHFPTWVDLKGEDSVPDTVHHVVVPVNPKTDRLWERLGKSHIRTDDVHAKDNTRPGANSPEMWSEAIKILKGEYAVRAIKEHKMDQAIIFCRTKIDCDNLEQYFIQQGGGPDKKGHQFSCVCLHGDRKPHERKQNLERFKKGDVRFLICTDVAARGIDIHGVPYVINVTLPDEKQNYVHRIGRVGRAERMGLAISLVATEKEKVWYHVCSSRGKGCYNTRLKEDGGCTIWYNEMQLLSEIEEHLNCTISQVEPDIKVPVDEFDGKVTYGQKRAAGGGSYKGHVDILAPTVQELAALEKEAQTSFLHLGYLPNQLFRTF

West Nile virus [17] = experiment: Antiviral activity against West Nile virus infected in human HuH7 cells at 1 to 10 uM added before 2 hrs post infection by crystal violet staining based plaque reduction assay; type: functional, organism-based; in short: as §9
West Nile virus [18] = experiment: Antiviral activity against West Nile virus infected in human HuH7 cells assessed as reduction in capsid protein levels at 1 uM added at 1 hr post infection by SDS-PAGE analysis; type: functional, organism-based; in short: as §5
West Nile virus [19] = experiment: Antiviral activity against West Nile virus infected in human HuH7 cells assessed as reduction in genomic RNA at 1 uM added at 3 hrs hrs post viral infection by PCR analysis; type: functional, organism-based; in short: as §7

Row | Structure (SMILES) | inhibition [1] [%] | EC50 (West Nile virus [5]) [µM] | remaining at 1 h, 50 µM [8] [%] | CC50 at 72 h [3] [µM] | also measured
1 | CCCCc1cn(-c2cccc(S(=O)(=O)Nc3ccccc3O)c2)nn1 | 83 | 2.3 | 95.6 | > 200 | Papp [2]: 0.1 ×10⁻⁶ cm/s; ID50 [4]: 2.2 µM; ID50 [6]: 0.3 µM; ID50 [7]: 20 µM
2 | C[C@@]1(O)[C@H](O)[C@@H](CO)O[C@H]1n1ccc2c(N)ncnc21 [BETA-2'-C-METHYL-7-DEAZA-ADENOSINE] |  |  |  |  | EC50 (West Nile virus [9]): 4.5 µM
3 | CCCCc1cn(-c2cccc(S(=O)(=O)Nc3ccccc3C(F)(F)F)c2)nn1 | 98 | 23.1 | 99 |  | Activity (West Nile virus [10]): inactive; Papp [2]: 0.21 ×10⁻⁶ cm/s; IC50 (A549): 21.3 µM; Activity (West Nile virus [11]): Active; EC50 (West Nile virus [12]): 12 µM; Activity (West Nile virus [13]): Active; IC50 (Vero): > 200 µM; Activity (West Nile virus [14]): inactive; IC50 (Huh-7): > 200 µM; EC50 (West Nile virus [15]): 3.4 µM; IC50 [16]: > 200 µM; Activity (West Nile virus [17]): Active; Activity (West Nile virus [18]): Active; Activity (West Nile virus [19]): inactive
4 | CCCCc1cn(-c2cccc(S(=O)(=O)Nc3ccccc3OC)c2)nn1 | 98 |  |  |  | 
5 | CCOC(=O)[C@@](C)(O)[C@@H]1C[C@@H](CO[Si](c2ccccc2)(c2ccccc2)C(C)(C)C)O[C@H]1n1cc(F)c(=O)[nH]c1=O |  |  |  |  | EC50 (West Nile virus [9]): 27 µM
6 | CCCCc1cn(-c2cccc(S(=O)(=O)Nc3ccc(OC)cc3)c2)nn1 | 80 |  |  |  | 
7 | CCCCc1cn(-c2ccc(NC(=O)Nc3ccccc3C)cc2)nn1 | 98 | 8.8 | 99 | > 200 | IC50 [16]: > 200 µM

More lines, main results first:

Row | inhibition [1] [%] | EC50 (West Nile virus [5]) [µM] | remaining at 1 h, 50 µM [8] [%] | Structure (SMILES) | CC50 at 72 h [3] [µM] | also measured
8 | 52 |  |  | O=S(=O)(Nc1ccccc1C(F)(F)F)c1cccc(-n2cc(C3CCCCC3)nn2)c1 |  | 
9 | 24 | > 200 |  | CCCCc1cn(-c2cccc(S(=O)(=O)Nc3ccccc3F)c2)nn1 | > 200 | 
10 | 98 | 65.9 | 97.1 | CCOCc1cn(-c2cccc(S(=O)(=O)Nc3ccccc3C(F)(F)F)c2)nn1 | > 200 | Papp [2]: 0.71 ×10⁻⁶ cm/s
11 | 96 |  |  | CC(C)CCc1cn(-c2cccc(S(=O)(=O)Nc3ccccc3C(F)(F)F)c2)nn1 |  | 
12 | 59 | 39.9 |  | CCCCc1cn(-c2cccc(S(=O)(=O)Nc3ccccc3C)c2)nn1 | > 200 | 
